From ChEMBL document CHEMBL3797202, “Novel Oxindole Sulfonamides and Sulfamides: EPZ031686, the First Orally Bioavailable Small Molecule SMYD3 Inhibitor” (ACS Med Chem Lett, 2016)

Legend:
[1] = target: T1, Histone-lysine N-methyltransferase EZH1 (Homo sapiens) (UniProt Q92800); assay: Inhibition of EZH1 (unknown origin) at 10 uM relative to control
T1 sequence (whole entry): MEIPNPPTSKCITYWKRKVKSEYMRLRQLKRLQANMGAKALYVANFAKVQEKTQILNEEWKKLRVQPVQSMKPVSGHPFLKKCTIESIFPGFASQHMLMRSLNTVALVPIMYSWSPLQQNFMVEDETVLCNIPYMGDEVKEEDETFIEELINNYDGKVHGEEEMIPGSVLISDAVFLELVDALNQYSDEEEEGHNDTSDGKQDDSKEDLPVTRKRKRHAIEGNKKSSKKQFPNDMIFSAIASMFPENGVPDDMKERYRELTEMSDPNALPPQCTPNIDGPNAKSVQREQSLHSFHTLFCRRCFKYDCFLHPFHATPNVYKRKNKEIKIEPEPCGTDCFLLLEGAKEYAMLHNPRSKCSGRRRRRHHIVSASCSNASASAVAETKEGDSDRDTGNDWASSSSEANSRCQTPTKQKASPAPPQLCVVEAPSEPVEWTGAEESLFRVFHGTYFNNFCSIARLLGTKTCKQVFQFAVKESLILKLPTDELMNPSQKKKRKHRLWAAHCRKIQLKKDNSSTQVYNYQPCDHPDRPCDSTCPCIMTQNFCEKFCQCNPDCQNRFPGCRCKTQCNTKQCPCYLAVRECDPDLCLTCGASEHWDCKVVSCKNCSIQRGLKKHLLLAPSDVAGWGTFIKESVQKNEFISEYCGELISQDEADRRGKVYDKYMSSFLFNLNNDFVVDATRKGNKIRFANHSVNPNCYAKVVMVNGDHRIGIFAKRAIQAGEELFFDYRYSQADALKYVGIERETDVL

[2] = target: Protein arginine N-methyltransferase 6 (Homo sapiens) (UniProt Q96LA8); assay: Inhibition of PRMT6 (unknown origin) at 10 uM relative to control
Chain of Protein arginine N-methyltransferase 6 (Homo sapiens) (Q96LA8 whole entry, looked up): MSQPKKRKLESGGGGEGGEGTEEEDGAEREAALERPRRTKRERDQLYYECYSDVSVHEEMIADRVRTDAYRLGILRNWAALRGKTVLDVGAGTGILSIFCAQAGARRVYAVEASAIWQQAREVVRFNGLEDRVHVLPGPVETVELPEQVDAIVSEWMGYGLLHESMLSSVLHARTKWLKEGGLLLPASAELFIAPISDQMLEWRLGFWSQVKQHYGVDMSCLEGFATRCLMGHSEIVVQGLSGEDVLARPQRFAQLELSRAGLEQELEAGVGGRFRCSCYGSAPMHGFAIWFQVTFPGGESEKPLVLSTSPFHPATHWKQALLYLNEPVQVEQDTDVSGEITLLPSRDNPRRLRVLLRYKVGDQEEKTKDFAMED

[3] = target: T2, Protein arginine N-methyltransferase 7 (Homo sapiens) (UniProt Q9NVM4); assay: Inhibition of PRMT7 (unknown origin) at 10 uM relative to control
T2 sequence (whole entry): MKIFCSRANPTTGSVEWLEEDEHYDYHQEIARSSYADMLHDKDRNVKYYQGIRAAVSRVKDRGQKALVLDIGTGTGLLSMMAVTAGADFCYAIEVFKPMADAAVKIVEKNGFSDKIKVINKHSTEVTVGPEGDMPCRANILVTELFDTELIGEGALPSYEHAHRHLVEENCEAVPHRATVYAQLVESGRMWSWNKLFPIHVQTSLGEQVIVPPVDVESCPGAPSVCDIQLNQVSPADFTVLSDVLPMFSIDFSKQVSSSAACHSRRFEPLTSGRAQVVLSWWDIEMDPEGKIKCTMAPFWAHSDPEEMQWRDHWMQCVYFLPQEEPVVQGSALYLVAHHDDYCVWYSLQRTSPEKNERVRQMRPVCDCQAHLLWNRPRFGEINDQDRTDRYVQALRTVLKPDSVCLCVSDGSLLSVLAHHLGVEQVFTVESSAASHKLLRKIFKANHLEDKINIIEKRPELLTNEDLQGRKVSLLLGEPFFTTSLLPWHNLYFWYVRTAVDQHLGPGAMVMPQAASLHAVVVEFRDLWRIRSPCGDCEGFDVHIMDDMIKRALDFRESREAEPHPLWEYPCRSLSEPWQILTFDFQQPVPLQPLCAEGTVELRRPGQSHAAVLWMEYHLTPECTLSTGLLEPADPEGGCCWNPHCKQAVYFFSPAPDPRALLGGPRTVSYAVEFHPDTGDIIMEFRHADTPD

[4] = target: Protein arginine N-methyltransferase 8 (Homo sapiens) (UniProt Q9NR22); assay: Inhibition of PRMT8 (unknown origin) at 10 uM relative to control
Chain of Protein arginine N-methyltransferase 8 (Homo sapiens) (Q9NR22 2-394 limits assumed): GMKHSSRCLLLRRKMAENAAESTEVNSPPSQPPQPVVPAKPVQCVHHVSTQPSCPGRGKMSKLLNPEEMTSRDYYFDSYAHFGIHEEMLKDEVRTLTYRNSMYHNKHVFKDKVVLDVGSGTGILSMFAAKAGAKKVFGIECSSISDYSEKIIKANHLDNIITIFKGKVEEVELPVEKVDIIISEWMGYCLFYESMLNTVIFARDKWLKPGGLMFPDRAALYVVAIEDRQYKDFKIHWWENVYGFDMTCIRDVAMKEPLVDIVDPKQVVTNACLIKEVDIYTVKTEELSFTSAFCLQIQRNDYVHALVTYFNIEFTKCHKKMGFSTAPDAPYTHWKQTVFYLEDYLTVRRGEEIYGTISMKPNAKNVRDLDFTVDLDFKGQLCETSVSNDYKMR

[5] = target: T3, Histone-lysine N-methyltransferase SETD7 (Homo sapiens) (UniProt Q8WTS6); assay: Inhibition of SETD7 (unknown origin) at 10 uM relative to control
T3 sequence (whole entry): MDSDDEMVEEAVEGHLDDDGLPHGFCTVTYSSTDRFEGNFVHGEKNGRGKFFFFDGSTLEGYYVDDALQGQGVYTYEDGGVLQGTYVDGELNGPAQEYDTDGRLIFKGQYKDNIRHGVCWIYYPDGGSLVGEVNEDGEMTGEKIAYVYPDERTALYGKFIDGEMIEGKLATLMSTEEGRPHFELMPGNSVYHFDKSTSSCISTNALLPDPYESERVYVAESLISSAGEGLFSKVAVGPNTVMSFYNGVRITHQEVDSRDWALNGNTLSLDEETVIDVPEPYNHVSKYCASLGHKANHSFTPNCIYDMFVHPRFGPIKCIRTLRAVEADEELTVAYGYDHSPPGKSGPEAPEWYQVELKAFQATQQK

[6] = target: T4, Histone-lysine N-methyltransferase SUV39H1 (Homo sapiens) (UniProt O43463); assay: Inhibition of SUV39H1 (unknown origin) at 10 uM relative to control
T4 sequence (whole entry): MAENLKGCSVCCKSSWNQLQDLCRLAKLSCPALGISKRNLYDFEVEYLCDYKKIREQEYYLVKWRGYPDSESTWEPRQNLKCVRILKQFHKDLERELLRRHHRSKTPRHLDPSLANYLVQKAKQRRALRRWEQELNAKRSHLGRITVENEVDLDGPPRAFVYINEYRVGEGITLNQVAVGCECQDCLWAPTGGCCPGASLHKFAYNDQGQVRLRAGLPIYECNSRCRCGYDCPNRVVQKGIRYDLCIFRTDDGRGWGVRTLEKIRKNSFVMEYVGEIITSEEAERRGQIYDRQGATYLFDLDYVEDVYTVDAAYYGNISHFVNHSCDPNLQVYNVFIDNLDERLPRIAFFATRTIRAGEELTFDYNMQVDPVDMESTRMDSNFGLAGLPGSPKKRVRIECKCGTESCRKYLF

[7] = Intrinsic clearance in CD1 mouse liver microsomes at 1 uM incubated for 5 to 45 mins by LC-MS/MS analysis in presence of NADPH; assay type: ADME; details: read-out: CLH
How it was run: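 Mouse liver microsomal incubations; clearance scaled from microsomal data and reported as a mean value.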

[8] = Apparent permeability in human Caco2 cells at 10 uM incubated for 120 mins by LC-MS/MS analysis; assay type: ADME, cell-based; details: Caco-2
How it was run: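 Caco-2 cell monolayers; permeability measured in the apical-to-basolateral direction, with an efflux ratio also determined.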

[9] = Fraction unbound in CD1 mouse plasma at 1 uM incubated for 16 hrs by LC-MS/MS based equilibrium dialysis method; assay type: ADME, cell-free

SMILES	inhibition [1]	inhibition [2]	inhibition [3]	inhibition [4]	inhibition [5]	inhibition [6]	CLint scaled at 1 µM [7]	Papp at 2 h, 10 µM [8]	fraction unbound at 16 h, 1 µM [9]
O=C1Cc2cc(C(=O)N[C@H]3C[C@H]4CC[C@@H](C3)N4S(=O)(=O)N3CCC(NCc4ccccc4)CC3)c(Cl)cc2N1	< 30%	< 30%	< 30%	< 30%	< 30%	< 30%	34 mL/min/kg	0.34 ×10⁻⁶ cm/s	0.32
O=C1Cc2cc(C(=O)N[C@H]3C[C@H]4CC[C@@H](C3)N4S(=O)(=O)CC3CCN(CCCC(F)(F)F)CC3)c(Cl)cc2N1	< 30%	< 30%	< 30%	< 30%	< 30%	< 30%	24 mL/min/kg	0.64 ×10⁻⁶ cm/s	0.53
